# Reference: PubChem BioAssay
# Activity calls are given as the source filed them.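 The calls were made as follows, unless noted: active = viability at or below 30% in both replicate assays; inconclusive = viability at or below 30% in just one of the two assays; inactive = the rest.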
# Key:
# [1] = reducers of endogenous Her2 protein level, primary screen, SKBR3 breast tumor cells, AlphaScreen, ATP viability (AID 461;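 active = Her2 level under about 52% in both replicate screens, with viability over 70% of control, limit read from the data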;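 as to Her2 level: lower value means less Her2 protein in the cells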;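 as to viability: percent of carrier control wells set as 100% viability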); settings: 18-24 h, measured here: SKBR3 viability, ATP luminescence, at 10 µM
# [2] = molecular target: Receptor tyrosine-protein kinase erbB-2 (Homo sapiens) (UniProt P04626); test: as above; settings: 18-24 h, at 10 µM, stronger effect = lower value
# [3] = SK-BR-3 cell growth inhibitors, pilot screen, 24 h, human (AID 572;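 active = viability at or below 10% of carrier control in both of two separate runs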;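 also: compound exposure lasted between 18 and 24 h rather than exactly 24 h; 100% = carrier-treated control wells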); settings: SK-BR-3 viability, CellTiter-Glo luminescence, at 10 µM, stronger effect = lower value
# [4] = HUVEC growth inhibition – cell-based, human, primary screen (AID 575); settings: HUVEC proliferation, CellTiter-Glo luminescence, 72 h; at 10 µM; stronger effect = lower value;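 also: 100% = median of untreated cell wells with 0.1% DMSO on each plate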
# Method in brief: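 System – primary HUVEC, no more than 12 passages · Medium – Low-serum (2% FBS) EBM, supplemented · Times – 72 h exposure, 37 °C, 5% CO2, 30 min RT equilibration · Measured by – luminescent ATP assay · Read-out – % viability relative to median vehicle-well signal on each plate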
# [5] = growth inhibitors of H69AR lung tumor, primary screen, human, duplicate replicates (AID 580;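 active = viability at or under a set limit in both replicates, limit being median viability minus 3 SD, cut at about 48% in these data, passing the limit was not always enough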;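 also: 100% = mean luminescence of untreated wells and 0% = no signal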); settings: H69AR lung tumor cells viability, ATP luminescence, 72 h; at 10 µM; stronger effect = lower value
# [6] = reversal of MRP1-mediated doxorubicin resistance, pilot screen, H69AR cells, doxorubicin co-treatment (AID 601;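 active = viability loss from added drug above about 55%, and viability with drug at most 40%, in both replicates, limit read from the data, passing the limit was not always enough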); settings: CellTiter-Glo, 72 h, at 10 µM; for differential viability (reversal): stronger effect = higher value
# [7] = 384-well plate pilot, post-Golgi transport modulator project, inhibition of yeast transport mutant growth (AID 636; in the data active = inhibition above about 31%); settings: absorbance 615 nm, about 18 h, stronger effect = higher value
# [8] = growth suppression of yeast trafficking mutant, preliminary HTS, modulators of trafficking downstream of Golgi apparatus project, 1536-format plate, OD 615 nm (AID 637; in the data active = inhibition above about 30%); settings: yeast transport mutant growth, absorbance 615 nm, 18 h; stronger effect = higher value
# [9] = H69AR cells + 2 uM doxorubicin, measured here: viability with 2 uM doxorubicin, stronger effect = lower value
# [10] = H69AR cells, compound alone cytotoxicity
# Receptor tyrosine-protein kinase erbB-2 (Homo sapiens), sequence (P04626 whole entry, looked up): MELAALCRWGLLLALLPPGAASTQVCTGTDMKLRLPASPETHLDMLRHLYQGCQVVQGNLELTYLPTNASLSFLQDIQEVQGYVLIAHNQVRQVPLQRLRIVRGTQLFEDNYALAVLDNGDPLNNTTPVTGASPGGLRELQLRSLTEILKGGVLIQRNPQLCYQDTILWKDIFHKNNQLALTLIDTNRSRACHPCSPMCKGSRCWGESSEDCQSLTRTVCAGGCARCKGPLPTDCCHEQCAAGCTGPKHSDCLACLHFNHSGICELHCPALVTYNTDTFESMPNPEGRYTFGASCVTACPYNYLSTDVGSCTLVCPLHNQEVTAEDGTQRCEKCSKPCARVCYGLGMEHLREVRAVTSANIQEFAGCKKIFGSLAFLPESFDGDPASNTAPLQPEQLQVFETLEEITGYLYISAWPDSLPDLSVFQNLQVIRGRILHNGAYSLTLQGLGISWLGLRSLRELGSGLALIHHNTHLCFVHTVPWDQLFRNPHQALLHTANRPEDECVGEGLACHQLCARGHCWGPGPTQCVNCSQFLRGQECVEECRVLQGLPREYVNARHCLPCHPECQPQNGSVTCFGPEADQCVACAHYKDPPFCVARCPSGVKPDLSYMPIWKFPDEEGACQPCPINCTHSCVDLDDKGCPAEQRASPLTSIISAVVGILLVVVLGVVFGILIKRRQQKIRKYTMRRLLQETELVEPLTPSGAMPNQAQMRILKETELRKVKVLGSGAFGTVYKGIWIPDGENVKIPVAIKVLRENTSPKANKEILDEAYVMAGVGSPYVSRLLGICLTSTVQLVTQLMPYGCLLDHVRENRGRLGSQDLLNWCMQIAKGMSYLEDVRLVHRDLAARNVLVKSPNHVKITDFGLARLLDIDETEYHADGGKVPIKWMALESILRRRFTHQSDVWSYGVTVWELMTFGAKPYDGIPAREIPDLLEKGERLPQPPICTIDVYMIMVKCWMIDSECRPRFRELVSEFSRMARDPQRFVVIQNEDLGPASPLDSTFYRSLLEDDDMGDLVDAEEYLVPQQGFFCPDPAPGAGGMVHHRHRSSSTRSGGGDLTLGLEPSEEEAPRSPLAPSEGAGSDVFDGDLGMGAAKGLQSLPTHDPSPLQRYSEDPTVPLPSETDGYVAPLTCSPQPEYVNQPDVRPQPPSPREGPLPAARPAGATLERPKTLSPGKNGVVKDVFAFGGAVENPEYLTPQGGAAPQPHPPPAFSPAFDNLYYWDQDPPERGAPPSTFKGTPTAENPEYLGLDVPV
SMILES,viability [1],Her2 level [2],viability [3],viability [4],viability [5],differential viability (reversal) ([6]; H69AR cells + 2 uM doxorubicin),"viability [6, 9]","viability [6, 10]",inhibition [7],inhibition [8]
Cc1cc(C)c(-c2cc(C(=O)Nc3c(C)n(C)n(-c4ccccc4)c3=O)[nH]n2)c(O)c1,99.5%,98% (inactive),99.5% (inactive),97.5% (inactive),105% (inactive),4.32% (inactive),100%,105%,-1.97% (inactive),-5.09% (inactive)
O=C(CSc1nc(-c2ccccc2)cs1)NC(=O)NCc1ccco1,86.5%,77.5% (inactive),86.5% (inactive),58.4% (inactive),76.7% (inactive),-0.93% (inactive),77.6%,76.7%,-5.6% (inactive),2.06% (inactive)
COc1cccc(NC(=O)NC2(C(F)(F)F)Oc3ccccc3O2)c1,91.5%,98% (inactive),91.5% (inactive),69.1% (inactive),30.7% (active),-17.4% (inactive),48.1%,30.7%,-5.07% (inactive),-0.16% (inactive)
O=C1C2C3C=CC(C3)C2C(=O)N1Cc1ccccc1 (stereo not given),93.5%,114% (inactive),93.5% (inactive),116% (inactive),89.6% (inactive),9.27% (inactive),80.3%,89.6%,-3.47% (inactive),2.95% (inactive)
O=C(CCN1C(=O)C2C3C=CC(C3)C2C1=O)Nc1c(F)cc(F)cc1Br (stereo not given),99.5%,91.5% (inactive),99.5% (inactive),90.2% (inactive),103% (inactive),20.3% (inactive),82.6%,103%,1.08% (inactive),-4.13% (inactive)
CC1=C/C(=C/N(C)c2ccccc2)C(=O)S1,109%,94% (inactive),109% (inactive),79.7% (inactive),89.3% (inactive),4.12% (inactive),85.2%,89.3%,0.41% (inactive),-3.49% (inactive)
CCn1nnc(NC(=O)c2ccc(-c3ccc(Cl)cc3)o2)n1,87.5%,122% (inactive),87.5% (inactive),90% (inactive),91.2% (inactive),3.21% (inactive),88%,91.2%,-6.62% (inactive),-0.66% (inactive)
CCCN1CCC(NC(=O)Nc2ccc(OC)c(OC)c2)CC1,124%,96.5% (inactive),124% (inactive),111% (inactive),90.7% (inactive),4.61% (inactive),86.1%,90.7%,-1.69% (inactive),-2.33% (inactive)
COc1cc(SC)ccc1C(=O)Nc1ccon1,98.5%,104% (inactive),98.5% (inactive),93% (inactive),101% (inactive),6.34% (inactive),94.5%,101%,0.27% (inactive),18.6% (inactive)
CCNC(=O)N1c2ccc(OCC)cc2C(C)=CC1(C)C,95.5%,99.5% (inactive),95.5% (inactive),106% (inactive),89.3% (inactive),-1.44% (inactive),90.8%,89.3%,-7.76% (inactive),-1.15% (inactive)
COc1ccc(C2CC(=O)c3cnc(NC(=O)c4ccccc4OC)nc3C2)c(OC)c1 (stereo not given),97.5%,49% (active),97.5% (inactive),75.1% (inactive),87% (inactive),-5.78% (inactive),92.7%,87%,-5.07% (inactive),1.15% (inactive)
O=C(O)COc1ccc2occ(C(=O)c3ccccc3)c2c1,102%,95.5% (inactive),102% (inactive),100% (inactive),93.9% (inactive),1.01% (inactive),92.9%,93.9%,-3.55% (inactive),7.21% (inactive)
CCOC(=O)N1CCC(NC(=O)CCc2c(C)nc3c(c(C)nn3C(C)(C)C)c2C)CC1,91%,78.5% (inactive),91% (inactive),82.2% (inactive),85.1% (inactive),1.25% (inactive),83.9%,85.1%,-4.61% (inactive),-3.02% (inactive)
CC(C)(C)OC(=O)N1CCC(C(=O)N[C@H](Cc2ccccc2)C(=O)O)CC1,101%,93.5% (inactive),101% (inactive),108% (inactive),98.2% (inactive),3.02% (inactive),95.1%,98.2%,-10.4% (inactive),3.5% (inactive)
Cc1nnc(SCc2cn3ccsc3n2)n(N)c1=O,95.5%,81.5% (inactive),95.5% (inactive),95% (inactive),86.5% (inactive),-4.16% (inactive),90.7%,86.5%,0.26% (inactive),21.3% (inactive)
Cc1cccc(N2CCN(C(=O)CCn3c(=S)[nH]c4cc5c(cc4c3=O)OCO5)CC2C)c1 (stereo not given),86%,85.5% (inactive),86% (inactive),38.2% (inactive),50.8% (inactive),-5.97% (inactive),56.8%,50.8%,-1.3% (inactive),1.27% (inactive)

SMILES,viability [1],Her2 level [2],viability [3],viability [4],viability [5],differential viability (reversal) ([6]; H69AR cells + 2 uM doxorubicin),"viability [6, 9]","viability [6, 10]",inhibition [7],inhibition [8]
CCn1c(SCC(=O)Nc2nccs2)nnc1-c1ccncc1,101%,63.5% (inactive),101% (inactive),87% (inactive),84.8% (inactive),-2.34% (inactive),87.1%,84.8%,-2.11% (inactive),2.7% (inactive)
O=c1[nH]cnc2c1C1(CCCC1)Cc1ccccc1-2,95.5%,90% (inactive),95.5% (inactive),93.1% (inactive),100% (inactive),11.5% (inactive),88.7%,100%,-0.26% (inactive),-0.5% (inactive)
COc1ccccc1-n1c(-c2cccnc2)n[nH]c1=S,88%,109% (inactive),88% (inactive),110% (inactive),109% (inactive),6.74% (inactive),102%,109%,-0.4% (inactive),-2.95% (inactive)
Cc1nnc(SCc2ccccc2)n1N,104%,98% (inactive),104% (inactive),103% (inactive),99.6% (inactive),0.72% (inactive),98.9%,99.6%,-0.67% (inactive),-5.32% (inactive)
COc1ccccc1N1CCN(C(=O)CSc2nc(-c3ccccc3)cc(=O)[nH]2)CC1,87.5%,124% (inactive),87.5% (inactive),80.8% (inactive),88.1% (inactive),-1.75% (inactive),89.8%,88.1%,-3.16% (inactive),-6.83% (inactive)
CCC(=O)N1CCc2cc(S(=O)(=O)CCC(=O)Nc3ccc(F)c(F)c3)ccc21,104%,160% (inactive),104% (inactive),97.3% (inactive),92.3% (inactive),10.2% (inactive),82.1%,92.3%,0.13% (inactive),-6% (inactive)
Clc1ccc(SCCn2ccnc2)cc1,96%,96% (inactive),96% (inactive),94.3% (inactive),96.2% (inactive),11.8% (inactive),84.3%,96.2%,-6.22% (inactive),-10.2% (inactive)
COc1ccc(C(=O)NCCCCCC(=O)O)cc1OC,125%,99% (inactive),125% (inactive),90.5% (inactive),92.2% (inactive),-8.78% (inactive),101%,92.2%,-7.24% (inactive),-3.33% (inactive)
CN1C2C=C3C(C#N)=C(N)C(C#N)(C#N)[C@@H](c4ccc(Cl)cc4)[C@@H]3C1CC2 (stereo not given in full),95%,87% (inactive),95% (inactive),91.3% (inactive),68.9% (inactive),-26.1% (inactive),94.9%,68.9%,-5.73% (inactive),-0.32% (inactive)
COc1cccc(CN(C)CC(=O)NC(=O)NCc2ccco2)c1,106%,100% (inactive),106% (inactive),92.7% (inactive),84.7% (inactive),5.36% (inactive),79.4%,84.7%,0.92% (inactive),21.4% (inactive)
CCOCCCNc1ncnc2c1[nH]c1ccccc12,99%,96.5% (inactive),99% (inactive),89.5% (inactive),90.3% (inactive),-13.3% (inactive),104%,90.3%,-2.63% (inactive),1.31% (inactive)
COc1cccc(C2C(C#N)=C(N)OC3=C2C(=O)CCC3)c1OC(=O)c1ccco1 (stereo not given),106%,84% (inactive),106% (inactive),83.6% (inactive),99.7% (inactive),13.1% (inactive),86.6%,99.7%,-4.53% (inactive),3.71% (inactive)
O=C(CSc1nnc(-c2ccccc2Cl)n1Cc1ccco1)Nc1ccc2c(c1)OCCO2,83.5%,80% (inactive),83.5% (inactive),93.9% (inactive),77.7% (inactive),-12.8% (inactive),90.5%,77.7%,-3.07% (inactive),-4.75% (inactive)
CC1Cc2nc(SCC(=O)Nc3ccc(F)cc3F)n(C)c(=O)c2S1 (stereo not given),90%,100% (inactive),90% (inactive),102% (inactive),91.7% (inactive),-8.34% (inactive),100%,91.7%,-1.78% (inactive),2.7% (inactive)
CCOC(=O)C1CCCN(C(=O)c2ccc(CS(=O)(=O)Cc3ccccc3C)o2)C1 (stereo not given),94.5%,97.5% (inactive),94.5% (inactive),84.4% (inactive),96.2% (inactive),9.89% (inactive),86.3%,96.2%,-0.39% (inactive),-8.23% (inactive)
COc1cc(NC(=O)NC(C)(C(F)(F)F)C(F)(F)F)cc(OC)c1OC,138%,106% (inactive),138% (inactive),91.1% (inactive),99.5% (inactive),-2.39% (inactive),102%,99.5%,-4.08% (inactive),11.3% (inactive)
